“And” between values parts separate entries of the source, which are not always exact repeats. Identical values can stand only once. *1 amine or outer side, *2 acyl side, *3 side chain or, on linkers, in order; H or OH if unused. Where a SMILES comes first, the peptide text is derived from it. Bridges are numbered along the chain shown (N, C = ends). Roman numbers before positions name the chains, in order. [ ]: non-standard residue; d: D form. Hexamethylenediamine = C(CCCN[*:2])CCN[*:1]; Dip = N[C@H](C(=O)O)C(c1ccccc1)c1ccccc1; Chg = N[C@H](C(=O)O)C1CCCCC1; NMeA = CN[C@@H](C)C(=O)O
Test system: U2OS
Assay: Multiplex assay against U2OS
Format: toxicity, cell-based
Conditions: human, number of replicates 2
Summary of the method: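 On a CQ1 microscope at 37°C and 5% CO2, live cells were imaged after compound addition. They had been stained at seeding with Hoechst33342, BioTracker Green Microtubule Cytoskeleton Dye, MitoTracker Red and Annexin V Alexa Fluor 680. CellPathfinder machine-learning gating assigned cells to Hoechst high-intensity objects or normal cells, normal cells to healthy, pyknosed or fragmented nuclei, and pyknosed cells to mitotic or apoptotic. Tubulin, mitochondrial-mass and membrane-permeability phenotypes are per cents of healthy-nucleus cells.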

[1] = 12 h, 1 µM, compound concentration 1 uM
[2] = 12 h, 10 µM, compound concentration 10 uM
[3] = 24 h, 1 µM, compound concentration 1 uM
[4] = 24 h, 10 µM, compound concentration 10 uM
[5] = 48 h, 1 µM, compound concentration 1 uM
[6] = 48 h, 10 µM, compound concentration 10 uM

CN[C@@H](C)C(=O)N[C@H](C(=O)N1CCC[C@H]1C(=O)N[C@H](C(=O)NCCCCCCNC(=O)[C@@H](NC(=O)[C@@H]1CCCN1C(=O)[C@@H](NC(=O)[C@H](C)NC)C1CCCCC1)C(c1ccccc1)c1ccccc1)C(c1ccccc1)c1ccccc1)C1CCCCC1 (I: H-[NMeA][Chg]P[Dip] / II: H-[NMeA][Chg]P[Dip]; linker I:C-II:C via Hexamethylenediamine)
Population Apoptotic (%) [1]: 75% and 38%
Population Healthy Nuclei (%) [1]: 41% and 84%
Population Hoechst High Intensity Objects (%) [1]: 0%
Population Membrane Permeable-Phenotype (%) [1]: 0%
Population Mitochondria Different-Phenotype (%) [1]: 0%
Population Mitotic Cells (%) [1]: 25% and 61%
Population Normal (%) [1]: 100%
Population Pyknosed Nuclei (%) [1]: 7% and 12%
Population Tubulin-Different-Phenotype (%) [1]: 36% and 78%
Total Cell Count [1]: 53 and 104
Population Apoptotic (%) [2]: 90% and 91%
Population Healthy Nuclei (%) [2]: 62% and 56%
Population Hoechst High Intensity Objects (%) [2]: 1% and 0%
Population Membrane Permeable-Phenotype (%) [2]: 10% and 0%
Population Mitochondria Different-Phenotype (%) [2]: 20% and 19%
Population Mitotic Cells (%) [2]: 9% and 8%
Population Normal (%) [2]: 98% and 100%
Population Pyknosed Nuclei (%) [2]: 31% and 21%
Population Tubulin-Different-Phenotype (%) [2]: 57% and 22%
Population Apoptotic (%) [3]: 62% and 52%
Population Healthy Nuclei (%) [3]: 47% and 89%
Population Hoechst High Intensity Objects (%) [3]: 0%
Population Membrane Permeable-Phenotype (%) [3]: 9% and 0%
Population Mitochondria Different-Phenotype (%) [3]: 0%
Population Mitotic Cells (%) [3]: 37% and 47%
Population Normal (%) [3]: 100%
Population Pyknosed Nuclei (%) [3]: 12% and 9%
Total Cell Count [3]: 65 and 175
Population Apoptotic (%) [4]: 77% and 80%
Population Fragmented Nuclei (%) [4]: 9%
Population Healthy Nuclei (%) [4]: 54% and 58%
Population Hoechst High Intensity Objects (%) [4]: 0%
Population Membrane Permeable-Phenotype (%) [4]: 11% and 8%
Population Mitotic Cells (%) [4]: 22% and 19%
Population Normal (%) [4]: 100% and 99%
Population Pyknosed Nuclei (%) [4]: 35% and 32%
Population Tubulin-Different-Phenotype (%) [4]: 23% and 47%
Population Apoptotic (%) [5]: 78% and 74%
Population Healthy Nuclei (%) [5]: 45% and 79%
Population Hoechst High Intensity Objects (%) [5]: 0%
Population Membrane Permeable-Phenotype (%) [5]: 9% and 2%
Population Mitochondria Different-Phenotype (%) [5]: 4% and 0%
Population Mitotic Cells (%) [5]: 21% and 25%
Population Normal (%) [5]: 100%
Population Pyknosed Nuclei (%) [5]: 20% and 12%
Population Tubulin-Different-Phenotype (%) [5]: 33% and 81%
Population Apoptotic (%) [6]: 94% and 76%
Population Fragmented Nuclei (%) [6]: 7% and 14%
Population Healthy Nuclei (%) [6]: 63% and 52%
Population Hoechst High Intensity Objects (%) [6]: 0%
Population Membrane Permeable-Phenotype (%) [6]: 9% and 10%
Population Mitochondria Different-Phenotype (%) [6]: 7% and 8%
Population Normal (%) [6]: 99% and 100%
Population Pyknosed Nuclei (%) [6]: 28% and 33%
Population Tubulin-Different-Phenotype (%) [6]: 50% and 34%

CCN1C(=O)N(c2c(F)c(OC)cc(OC)c2F)Cc2cnc3[nH]c(CN4CCOCC4)cc3c21 [PEMIGATINIB]
Population Apoptotic (%) [1]: 83% and 63%
Population Fragmented Nuclei (%) [1]: 7% and 3%
Population Healthy Nuclei (%) [1]: 82% and 90%
Population Hoechst High Intensity Objects (%) [1]: 0%
Population Membrane Permeable-Phenotype (%) [1]: 0% and 1%
Population Mitochondria Different-Phenotype (%) [1]: 0% and 1%
Population Mitotic Cells (%) [1]: 16% and 36%
Population Normal (%) [1]: 100%
Population Pyknosed Nuclei (%) [1]: 9% and 5%
Population Tubulin-Different-Phenotype (%) [1]: 64% and 80%
Population Apoptotic (%) [2]: 33% and 74%
Population Healthy Nuclei (%) [2]: 45% and 78%
Population Hoechst High Intensity Objects (%) [2]: 0%
Population Membrane Permeable-Phenotype (%) [2]: 0% and 5%
Population Mitochondria Different-Phenotype (%) [2]: 0%
Population Mitotic Cells (%) [2]: 66% and 25%
Population Normal (%) [2]: 100%
Population Pyknosed Nuclei (%) [2]: 29% and 15%
Population Tubulin-Different-Phenotype (%) [2]: 64% and 52%
Population Apoptotic (%) [3]: 54% and 90%
Population Fragmented Nuclei (%) [3]: 6% and 2%
Population Healthy Nuclei (%) [3]: 81% and 89%
Population Hoechst High Intensity Objects (%) [3]: 0%
Population Membrane Permeable-Phenotype (%) [3]: 1% and 2%
Population Mitochondria Different-Phenotype (%) [3]: 0% and 2%
Population Normal (%) [3]: 100% and 99%
Population Pyknosed Nuclei (%) [3]: 12% and 7%
Population Tubulin-Different-Phenotype (%) [3]: 66% and 78%
Total Cell Count [3]: 91 and 271
Population Apoptotic (%) [4]: 80% and 78%
Population Fragmented Nuclei (%) [4]: 14% and 6%
Population Healthy Nuclei (%) [4]: 48% and 72%
Population Hoechst High Intensity Objects (%) [4]: 0% and 1%
Population Membrane Permeable-Phenotype (%) [4]: 0% and 5%
Population Mitochondria Different-Phenotype (%) [4]: 0% and 4%
Population Mitotic Cells (%) [4]: 20% and 21%
Population Normal (%) [4]: 100% and 98%
Population Pyknosed Nuclei (%) [4]: 37% and 21%
Population Tubulin-Different-Phenotype (%) [4]: 69% and 56%
Population Apoptotic (%) [5]: 50% and 76%
Population Fragmented Nuclei (%) [5]: 8% and 2%
Population Healthy Nuclei (%) [5]: 80% and 89%
Population Hoechst High Intensity Objects (%) [5]: 0%
Population Membrane Permeable-Phenotype (%) [5]: 0% and 1%
Population Mitochondria Different-Phenotype (%) [5]: 0%
Population Mitotic Cells (%) [5]: 50% and 23%
Population Normal (%) [5]: 100% and 99%
Population Pyknosed Nuclei (%) [5]: 10% and 8%
Population Tubulin-Different-Phenotype (%) [5]: 72% and 82%
Population Apoptotic (%) [6]: 86% and 82%
Population Fragmented Nuclei (%) [6]: 11% and 6%
Population Healthy Nuclei (%) [6]: 25% and 60%
Population Hoechst High Intensity Objects (%) [6]: 0%
Population Membrane Permeable-Phenotype (%) [6]: 0% and 7%
Population Mitochondria Different-Phenotype (%) [6]: 0% and 5%
Population Mitotic Cells (%) [6]: 13% and 17%
Population Normal (%) [6]: 100% and 99%
Population Pyknosed Nuclei (%) [6]: 63% and 33%
Population Tubulin-Different-Phenotype (%) [6]: 44% and 60%
